Results taken from ChEMBL document CHEMBL1764993, “Synthesis and biological evaluation of novel irreversible serine protease inhibitors using amino acid based sulfonyl fluorides as an electrophilic trap” (Bioorg Med Chem, 2011).
Active and inactive are the calls of the source. The calls are words filed in the database; no cut-off is given here.

Legend:
[1] = biological target: T1, Papain (Carica papaya) (UniProt P00784); experiment: Inhibition of papaya papain assessed as p-nitroaniline release at 2.5 uM after 1 hr pre-inhibition using Bz-L-Tyr-pNA as a substrate by calorimetric assay
T1 sequence (whole entry): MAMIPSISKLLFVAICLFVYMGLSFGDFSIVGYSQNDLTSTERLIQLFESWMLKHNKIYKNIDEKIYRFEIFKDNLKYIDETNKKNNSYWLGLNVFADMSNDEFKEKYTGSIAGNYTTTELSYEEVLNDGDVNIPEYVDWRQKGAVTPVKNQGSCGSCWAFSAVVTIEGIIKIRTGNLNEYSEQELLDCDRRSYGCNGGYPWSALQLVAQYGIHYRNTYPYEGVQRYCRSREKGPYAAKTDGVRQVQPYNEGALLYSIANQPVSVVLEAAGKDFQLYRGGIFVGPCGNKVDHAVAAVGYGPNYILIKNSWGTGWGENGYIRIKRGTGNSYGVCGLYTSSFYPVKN

[2] = Inhibition of chymotrypsin assessed as p-nitroaniline release after 30 mins pre-incubated with compound for 1 hr before addition of Bz-L-Tyr-pNA as a substrate by calorimetric assay
Outline: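 Chymotrypsin (commercial, used as received) pre-incubated 1 h with inhibitor in DMSO in sodium phosphate 0.05 M pH 7.0; aliquot then added to Bz-L-Tyr-pNA. Final: enzyme 1.0 µM, substrate 0.25 mM; DMSO controls. p-Nitroaniline release read at 405 nm for 30 min at rt to give residual activity. Triplicate or quadruplicate.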

[3] = Inhibition of chymotrypsin assessed as p-nitroaniline release at 20 uM measured at every 6 mins for 15 mins using Bz-L-Tyr-pNA as a substrate
Outline: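 kinact: chymotrypsin mixed with inhibitor in sodium phosphate 0.05 M pH 7.0; aliquots moved into Bz-L-Tyr-pNA wells at 0–5 min, then all read at 405 nm for 15 min. Final enzyme 0.5 µM, substrate 250 µM, inhibitor 20 µM. Residual activity plotted against preincubation time.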

[4] = Inhibition of chymotrypsin assessed as p-nitroaniline release measured for 15 mins using Bz-L-Tyr-pNA as a substrate by Dixon plot analysis
Outline: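 Ki from Dixon plots: chymotrypsin (final 0.5 µM) in sodium phosphate 0.05 M pH 7.0 with Bz-L-Tyr-pNA at 0.15–0.25 mM and inhibitor at 7.81, 15.63 or 31.25 µM (final), no preincubation. p-Nitroaniline read directly at 405 nm for 15 min; DMSO controls; quadruplicate.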

In the case of `CC(C)C[C@@H](CS(=O)(=O)F)NC(=O)OCc1ccccc1`, the Activity [1] is reported as “Active” and the Activity [2] is reported as “Active”.
`O=S(=O)(F)Cc1ccccc1` [PHENYLMETHYLSULFONYLFLUORIDE] gave a Kinact [3] of 0.32 min⁻¹ and a Ki ([4]; read-out: Ki) of 13 µM.
For `CC(C)[C@@H](CS(=O)(=O)F)NC(=O)OCC1c2ccccc2-c2ccccc21`, the Activity [2] was “Active”.
For `C[C@@H](CS(=O)(=O)F)NC(=O)OCc1ccccc1`, the Ki [4] was “Not Active”, the Activity [1] was “Active” and the Activity [2] was “Active”.
In the case of `O=C(NCCS(=O)(=O)F)OCc1ccccc1`, the Activity [1] is reported as “Active” and the Activity [2] is reported as “Active”.
With `O=C(N[C@@H](Cc1ccccc1)CS(=O)(=O)F)OCc1ccccc1` the Activity [1] was “Active” and the Activity [2] was “Active”.
